Measurements taken from ChEMBL document CHEMBL1121930, “Design of more potent antagonists of the antidiuretic responses to arginine-vasopressin” (J Med Chem, 1982).
Values joined by “and” are separate entries in the source; they are usually repeats but may differ in a detail not shown here. Identical values can stand only once. *1 amine or outer side, *2 acyl side, *3 side chain or, on linkers, in order; H or OH if unused. Where a SMILES comes first, the peptide text is derived from it. Bridges are numbered along the chain shown (N, C = ends). [ ]: non-standard residue; d: D form. The star is where a group is joined. X1 = O=C(CC1(S[*:2])CCCCC1)[*:1]; Propyl = CCC*; iPr = CC(C)*

Experiments:
Rattus norvegicus [1] = assay: Antivasopressor effective dose is defined as the dose that reduces the response seen with 2 units of agonist to equal the response seen with 1 unit of agonist administered before antagonist.; format: functional
Method in brief: (§1)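 Intravenous vasopressor assay in phenoxybenzamine-treated rats under urethane anesthesia, agonist USP posterior pituitary reference standard. Effective dose (nmol/kg) cuts the response to 2x units of agonist to that of 1x units given before the antagonist. pA2 = −log(effective dose / 67 mL/kg).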

Rattus norvegicus [2] = assay: Effective dose is defined as the dose that reduces the response seen with 2 units of agonist to equal the response seen with 1 unit of agonist administered before antagonist.; format: functional
Rattus norvegicus [3] = assay: In vivo pA2 value represent the negative logarithm of the effective dose divided by the estimated volume of distribution (67 mL/kg).; format: functional, organism-based
Rattus norvegicus [4] = assay: Antivasopressor effective dose is expressed as the dose that reduces the response seen with 2 units of agonist to equal the response seen with 1 unit of agonist administered before antagonist.; format: functional; method in brief: as §1
Rattus norvegicus [5] = assay: In vivo pA2 value represent the negative logarithm of the anti-vasopressor effective dose divided by the estimated volume of distribution (67 mL/kg).; format: functional, organism-based; details: read-out: pA2 (converted); method in brief: as §1
Rattus norvegicus [6] = assay: In vivo pA2 value represent the negative logarithm of the antidiuretic effective dose divided by the estimated volume of distribution (67 mL/kg).; format: functional, organism-based; details: Urine, read-out: pA2 (converted)
Method in brief: (§2)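 Rats under ethanol anesthesia, agonist USP posterior pituitary reference standard. Agonist injected 20 and 50 min after the antagonist. Responses at 20 min were used, or at 50 min for analogues that inhibited more then. Each antagonist was given at two doses, one above and one below the effective dose (nmol/kg). pA2 = −log(effective dose / 67 mL/kg).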

Rattus norvegicus [7] = assay: Antidiuretic effective dose is expressed as the dose that reduces the response seen with 2 units of agonist to equal the response seen with 1 unit of agonist administered before antagonist.; format: functional, Urine; method in brief: as §2
Rattus norvegicus [8] = assay: Effective dose is defined as the dose that reduces the response seen with 2 units of agonist to equal the response seen with 1 unit of agonist administered before antagonist; agonist; format: functional, organism-based; details: filed as agonist

CC(C)[C@@H]1NC(=O)[C@H](Cc2ccccc2)NC(=O)[C@H](Cc2ccc(O)cc2)NC(=O)CC2(CCCCC2)SSC[C@@H](C(=O)N2CCC[C@H]2C(=O)N[C@H](CCCN=C(N)N)C(=O)NCC(N)=O)NC(=O)[C@H](CC(N)=O)NC1=O
Effective dose (Rattus norvegicus [1]): 1.5 nM/kg

CC(C)[C@@H]1NC(=O)[C@H](Cc2ccccc2)NC(=O)[C@@H](Cc2ccc(O)cc2)NC(=O)CC2(CCCCC2)SSC[C@@H](C(=O)N2CCC[C@H]2C(=O)N[C@@H](CCCN=C(N)N)C(=O)NCC(N)=O)NC(=O)[C@H](CC(N)=O)NC1=O
Effective dose (Rattus norvegicus [1]): 0.29 nM/kg
Effective dose (Rattus norvegicus [2]): 2.2 nM/kg

CCOc1ccc(C[C@@H]2NC(=O)CC3(CCCCC3)SSC[C@@H](C(=O)N3CCC[C@H]3C(=O)N[C@@H](CCCN=C(N)N)C(=O)NCC(N)=O)NC(=O)[C@H](CC(N)=O)NC(=O)[C@H](C(C)C)NC(=O)[C@H](Cc3ccccc3)NC2=O)cc1 (Y(Et)FVNCPRG-NH2; linker N-5 via X1)
Effective dose (Rattus norvegicus [1]): 0.45 nM/kg
pA2 (Rattus norvegicus [3]): 7.81 and 8.22
Effective dose (Rattus norvegicus [2]): 1.1 nM/kg

CCOc1ccc(C[C@@H]2NC(=O)CC3(CCCCC3)SSC[C@@H](C(=O)N3CCC[C@H]3C(=O)N[C@H](CCCN=C(N)N)C(=O)NCC(N)=O)NC(=O)[C@H](CC(N)=O)NC(=O)[C@H](C(C)C)NC(=O)[C@H](Cc3ccccc3)NC2=O)cc1 (Y(Et)FVNCP[dR]G-NH2; linker N-5 via X1)
Effective dose (Rattus norvegicus [1]): 0.88 nM/kg
Effective dose (Rattus norvegicus [2]): 1.8 nM/kg

COc1ccc(C[C@@H]2NC(=O)CC3(CCCCC3)SSC[C@@H](C(=O)N3CCC[C@H]3C(=O)N[C@@H](CCCN=C(N)N)C(=O)NCC(N)=O)NC(=O)[C@H](CC(N)=O)NC(=O)[C@H](C(C)C)NC(=O)[C@H](Cc3ccccc3)NC2=O)cc1 (Y(Me)FVNCPRG-NH2; linker N-5 via X1)
Effective dose (Rattus norvegicus [1]): 0.23 nM/kg
Effective dose (Rattus norvegicus [2]): 1.2 nM/kg

COc1ccc(C[C@@H]2NC(=O)CC3(CCCCC3)SSC[C@@H](C(=O)N3CCC[C@H]3C(=O)N[C@H](CCCN=C(N)N)C(=O)NCC(N)=O)NC(=O)[C@H](CC(N)=O)NC(=O)[C@H](C(C)C)NC(=O)[C@H](Cc3ccccc3)NC2=O)cc1 (Y(Me)FVNCP[dR]G-NH2; linker N-5 via X1)
Effective dose (Rattus norvegicus [4]): 0.54 nM/kg
Kb (Rattus norvegicus [5]): 7.94 nM
Kb (Rattus norvegicus [6]): 64.6 nM
Effective dose (Rattus norvegicus [7]): 4.9 nM/kg

CCCOc1ccc(C[C@@H]2NC(=O)CC3(CCCCC3)SSC[C@@H](C(=O)N3CCC[C@H]3C(=O)N[C@@H](CCCN=C(N)N)C(=O)NCC(N)=O)NC(=O)[C@H](CC(N)=O)NC(=O)[C@H](C(C)C)NC(=O)[C@H](Cc3ccccc3)NC2=O)cc1 (Y(Propyl)FVNCPRG-NH2; linker N-5 via X1)
Effective dose (Rattus norvegicus [1]): 0.51 nM/kg
Effective dose (Rattus norvegicus [2]): 1.7 nM/kg

CC(C)Oc1ccc(C[C@@H]2NC(=O)CC3(CCCCC3)SSC[C@@H](C(=O)N3CCC[C@H]3C(=O)N[C@@H](CCCN=C(N)N)C(=O)NCC(N)=O)NC(=O)[C@H](CC(N)=O)NC(=O)[C@H](C(C)C)NC(=O)[C@H](Cc3ccccc3)NC2=O)cc1 (Y(iPr)FVNCPRG-NH2; linker N-5 via X1)
Effective dose (Rattus norvegicus [1]): 0.28 nM/kg
Effective dose (Rattus norvegicus [2]): 1.6 nM/kg

CC(C)Oc1ccc(C[C@@H]2NC(=O)CC3(CCCCC3)SSC[C@@H](C(=O)N3CCC[C@H]3C(=O)N[C@H](CCCN=C(N)N)C(=O)NCC(N)=O)NC(=O)[C@H](CC(N)=O)NC(=O)[C@H](C(C)C)NC(=O)[C@H](Cc3ccccc3)NC2=O)cc1 (Y(iPr)FVNCP[dR]G-NH2; linker N-5 via X1)
Effective dose (Rattus norvegicus [1]): 0.46 nM/kg
Effective dose (Rattus norvegicus [2]): 2.2 nM/kg

CC(C)[C@@H]1NC(=O)[C@H](Cc2ccccc2)NC(=O)[C@H](Cc2ccc(O)cc2)NC(=O)CC2(CCCCC2)SSC[C@@H](C(=O)N2CCC[C@H]2C(=O)N[C@@H](CCCN=C(N)N)C(=O)NCC(N)=O)NC(=O)[C@H](CC(N)=O)NC1=O (stereo in doubt) [listing 1 of 2 here]
Effective dose (Rattus norvegicus [1]): 0.76 nM/kg

CC(C)[C@@H]1NC(=O)[C@H](Cc2ccccc2)NC(=O)[C@H](Cc2ccc(O)cc2)NC(=O)CC2(CCCCC2)SSC[C@@H](C(=O)N2CCC[C@H]2C(=O)N[C@@H](CCCN=C(N)N)C(=O)NCC(N)=O)NC(=O)[C@H](CC(N)=O)NC1=O (stereo in doubt) [listing 2 of 2 here]
Effective dose (Rattus norvegicus [8]): Agonist

CC(C)[C@@H]1NC(=O)[C@H](Cc2ccccc2)NC(=O)[C@H](Cc2ccc(O)cc2)NC(=O)CC2(CCCCC2)SSC[C@@H](C(=O)N2CCC[C@H]2C(=O)N[C@@H](CCCN=C(N)N)C(=O)NCC(N)=O)NC(=O)[C@H](CC(N)=O)NC1=O (stereo in doubt; 9)
Effective dose (Rattus norvegicus [1]): 0.6 nM/kg
Effective dose (Rattus norvegicus [2]): 6.3 nM/kg
